Laboratory results published in PubChem BioAssay AID2805 (Sanford-Burnham Center for Chemical Genomics, 2010).
Screen size: about 330,000 compounds; about 780 (0.24%) were called active. The sample holds actives, similar compounds and a random draw of the others, so the mix is not that of the screen. Values without a mark were called inactive.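 How the source made its calls: active means activation factor of at least 2 at 20 µM; inactive means the rest.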

Each compound was assayed on intestinal alkaline phosphatase [Mus musculus] (assay: mouse intestinal phosphatase enzyme activation – biochemical, luminescence, uHTS, primary screen (AID 2805)). Details: muIAP, CDP-Star luminescence, 30 min; at 10 µM; hits give high values; 1 = vehicle-only enzyme signal, 0 = enzyme-free wells.
Summary of the method: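 System: Mouse IAP enzyme | Also added: CDP-Star substrate | Dosing: Compounds dispensed in DMSO | Schedule: 30 min enzyme-substrate-compound incubation at room temperature | Technique: Chemiluminescence readout | Control set: DMSO-only wells and no-enzyme negative control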

**Q.** For `COc1ccc(N(C)C(=O)C2CCN(S(=O)(=O)c3cccc4nsnc34)CC2)cc1`, which activation factor is on record?
**A.** The activation factor was 0.954.

**Q.** How did the activation factor turn out when `COc1cccc(-c2cccc(NC(=O)C3CCN(C4CCC4)CC3)c2)c1` was run?
**A.** The activation factor was 1.01.

**Q.** With `CCOC(=O)c1cccc(NC(=O)CN(c2ccc(C)cc2)S(=O)(=O)c2c(C)noc2C)c1` as the compound, how does the activation factor read?
**A.** Its activation factor is 1.37.

**Q.** How did the activation factor turn out when `CC(C(=O)O)N1C(=O)c2cccc3cccc1c23` (stereo unspecified) was run?
**A.** The activation factor was 1.02.

**Q.** For `COc1ccc(Cl)cc1NC(=O)NCC1CCN(Cc2ccccc2F)CC1`, which activation factor is on record?
**A.** The activation factor was 1.56.

**Q.** `O=C(Nc1cccc(-c2cscn2)c1)C1CCN(Cc2ccsc2)CC1` was tested. Which activation factor did it give?
**A.** Its activation factor is 1.47.

**Q.** For `O=C(NCCN1CCOCC1)Nc1cccc(Cl)c1`, which activation factor is on record?
**A.** The activation factor was 0.941.

**Q.** Which activation factor does the source give for `CN(C)S(=O)(=O)c1cccc(NC(=S)NCc2ccc3c(c2)OCO3)c1` here?
**A.** Its activation factor is 2.5 (active).

**Q.** For `Cc1cccc(C)c1NC(=O)C1(N(C(=O)c2ccccn2)c2ccc(O)cc2)CCCCC1`, which activation factor is on record?
**A.** Its activation factor is 1.01.

**Q.** For `O=C(NCc1cccnc1)c1cnc2ccccc2n1`, which activation factor is on record?
**A.** Its activation factor is 0.965.

**Q.** Which activation factor does the source give for `CCn1nnc2cc(C(=O)Nc3ccc(C(=O)OC(C)C)cc3)ccc21` here?
**A.** Its activation factor is 0.97.

**Q.** With `CCn1cc(CN2CCC(n3nccc3NC(=O)CCCc3ccccc3)CC2)c(C)n1` as the compound, how does the activation factor read?
**A.** Its activation factor is 1.22.

**Q.** For `COC(=O)Cc1ccc(NC(=S)NCc2ccc(Cl)cc2)cc1`, which activation factor is on record?
**A.** Its activation factor is 1.52.

**Q.** How did the activation factor turn out when `COc1cc(OC)cc(-c2nc3ccccc3c(=O)n2NC(=O)c2cccnc2Cl)c1` was run?
**A.** The activation factor was 0.962.

**Q.** Which activation factor does the source give for `C#CCOCCOCCOCCNc1nc(N2CCN(C(=O)CCCCCCCCCCNC(=O)[C@H]([C@@H](C)CC)n3cc(CCCCN=C(N)N)nn3)CC2)nc(N2CCN(C(=O)CCCCCCCCCCNC(=O)[C@H](CO)n3cc(CCCSC)nn3)CC2)n1` here?
**A.** Its activation factor is 12.7 (active).

**Q.** For `Cc1cc(C)cc(NC(=O)NC2CCCCCCC2)c1`, which activation factor is on record?
**A.** The activation factor was 4.34 (active).

**Q.** How did the activation factor turn out when `COc1cccc(NC(=O)C2CCCN2C(=O)OCc2ccccc2)c1` (stereo unspecified) was run?
**A.** Its activation factor is 0.929.

**Q.** `COc1cccc(N(C(=O)c2ccn[nH]2)C2(C(=O)Nc3c(C)cccc3C)CCCCC2)c1` was tested. Which activation factor did it give?
**A.** Its activation factor is 3.3 (active).

**Q.** For `COc1ccc(S(=O)(=O)NCC(=O)NC2CC2)cc1OC`, which activation factor is on record?
**A.** The activation factor was 0.966.

**Q.** How did the activation factor turn out when `O=C(CN1CCC(NC(=O)Nc2ccccc2)CC1)Nc1cccc([N+](=O)[O-])c1` was run?
**A.** Its activation factor is 1.02.

**Q.** Which activation factor does the source give for `Cc1cc(C)cc(NC(=O)NC2CCN(CC(=O)Nc3cccc(Cl)c3C)CC2)c1` here?
**A.** The activation factor was 5.45 (active).

**Q.** Which activation factor does the source give for `C#CCOCCOCCOCCNc1nc(N2CCN(C(=O)Cn3cc(CCCCN)nn3)CC2)nc(N2CCN(C(=O)[C@H](CCCCN)n3cc(CCC(=O)O)nn3)CC2)n1` here?
**A.** The activation factor was 0.948.

**Q.** `CN(Cc1ccccc1)C(=O)COC(=O)/C=C/c1ccc2c(c1)OCO2` was tested. Which activation factor did it give?
**A.** Its activation factor is 0.965.

**Q.** `FC(F)(F)Oc1ccc(NC(=S)NCc2ccccc2)cc1` was tested. Which activation factor did it give?
**A.** The activation factor was 1.66.

**Q.** With `CCOC12CC(C)(C)CC(C)(CC3=C1C(=O)CC(C)(C)C3)C2` (stereo unspecified) as the compound, how does the activation factor read?
**A.** Its activation factor is 1.02.

**Q.** Which activation factor does the source give for `CC(=O)Nc1ccc(NC(=O)CC2CCCC2)cc1` here?
**A.** The activation factor was 1.03.
